# Assay results collected from several papers.
# Observed: DPPH scavenging
SMILES,test,setting,IC50
CCCCCCCCCCC1NCCc2cc(O)c(O)cc21 (centres unmarked),absorbance,"30 min, dark",60.7 µM
O=C1O[C@H]([C@@H](O)CO)C(O)=C1O,absorbance,30 min,90.1 µM
CCCCCC1NCCc2cc(O)c(O)cc21 (centres unmarked),absorbance,"30 min, dark",63 µM
C=C(C)[C@@H]1CC[C@]2(C)CC[C@]3(C)[C@H](CC[C@@H]4[C@@]5(C)CC[C@H](O)C(C)(C)[C@@H]5CC[C@]43C)[C@@H]12,absorbance,,18.6 µg/mL
CCOC(=O)C1=C(CSC2=NCCS2)NC(=O)NC1c1ccc(F)cc1F (centres unmarked),,,137 µM
O=c1c(O)c(-c2ccc(O)c(O)c2)oc2cc(O)cc(O)c12,,,18.6 µM
COc1cccc(C2NCCc3cc(O)c(O)cc32)c1O (centres unmarked),absorbance,"30 min, dark",6.49 µM
CCCCCCCCCCCCCCCCCCc1ccc(O)cc1,,,204 µM
CCOC(=O)C1=C(CCl)NC(=O)NC1c1ccccc1 (centres unmarked),,,207 µM
Cc1ccc(NC(=O)CSc2nc3ccccc3cc2C=Nn2c(S)nnc2-c2ccccc2)cc1,,,120 µM
COc1cc(C2NCCc3cc(O)c(O)cc32)cc(OC)c1O (centres unmarked),absorbance,"30 min, dark",11.2 µM
O=C(O[C@@H]1COC(=O)c2cc(O)c(O)c(O)c2-c2c(cc(O)c(O)c2O)C(=O)O[C@H]1[C@@H]1OC(=O)c2cc(O)c(O)c(O)c2-c2c(O)c(O)c(O)c3c2C(=O)O[C@H]1[C@@H]3O)c1cc(O)c(O)c(O)c1,absorbance,,5.37 µg/mL
CCOC(=O)C1=C(CCl)NC(=O)NC1c1cccc(Cl)c1 (centres unmarked),,,104 µM
Cc1ccccc1NC(=O)CSc1nc2ccccc2cc1C=Nn1c(S)nnc1-c1ccccc1,,,131 µM
CCOC(=O)C1=C(CSC2=NCCS2)NC(=O)NC1c1ccc(OC)cc1 (centres unmarked),,,139 µM
O=C1O[C@H]([C@@H](O)CO)C(O)=C1O,,,9.1 µg/mL
CCOC(=O)C1=C(CCl)NC(=O)NC1c1cccc(F)c1 (centres unmarked),,,179 µM
CCCCCCCCCCCCCCCC1NCCc2cc(O)c(O)cc21 (centres unmarked),absorbance,"30 min, dark",37.3 µM
CCOC(=O)C1=C(CCl)NC(=O)NC1c1cccc(OC)c1 (centres unmarked),,,86.7 µM
O=C1O[C@H]([C@@H](O)CO)C(O)=C1O,absorbance,"30 min, dark",30.8 µM
